Results taken from ChEMBL document CHEMBL1156225, “Ircinialactams: subunit-selective glycine receptor modulators from Australian sponges of the family Irciniidae” (Bioorg Med Chem, 2010).
pEC50, pIC50: −log10 of the molar value. The source made the active and inactive calls. No cut-off for these calls is given here.

What was measured:
Type in all cases: functional, cell-based
[1] = target: T1, Glycine receptor subunit alpha-3 (Homo sapiens, UniProt O75311); assay: Antagonist activity at human recombinant alpha 3 GlyR expressed in HEK293 cells assessed as inhibition of glycine current influx by whole cell patch clamp assay; conditions: for pIC50: read-out: IC50; for IC50: hek293
T1 sequence (O75311 whole entry): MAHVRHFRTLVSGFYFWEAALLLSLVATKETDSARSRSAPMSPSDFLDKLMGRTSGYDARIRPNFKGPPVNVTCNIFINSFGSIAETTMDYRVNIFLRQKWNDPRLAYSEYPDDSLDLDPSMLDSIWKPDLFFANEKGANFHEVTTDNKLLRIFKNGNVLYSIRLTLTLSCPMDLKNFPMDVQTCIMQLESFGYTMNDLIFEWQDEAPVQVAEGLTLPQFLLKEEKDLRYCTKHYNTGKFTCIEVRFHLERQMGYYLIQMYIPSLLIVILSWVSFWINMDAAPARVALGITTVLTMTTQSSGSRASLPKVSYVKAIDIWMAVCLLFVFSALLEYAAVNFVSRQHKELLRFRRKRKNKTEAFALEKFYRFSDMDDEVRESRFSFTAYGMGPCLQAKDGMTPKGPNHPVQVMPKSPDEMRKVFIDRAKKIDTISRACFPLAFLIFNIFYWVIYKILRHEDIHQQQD

[2] = target: T2, Glycine receptor subunit alpha-1 (Homo sapiens, UniProt P23415); assay: (§1) Antagonist activity at human recombinant alpha 1 GlyR expressed in HEK293 cells assessed as inhibition of glycine current influx by whole cell patch clamp assay
T2 sequence (P23415 whole entry): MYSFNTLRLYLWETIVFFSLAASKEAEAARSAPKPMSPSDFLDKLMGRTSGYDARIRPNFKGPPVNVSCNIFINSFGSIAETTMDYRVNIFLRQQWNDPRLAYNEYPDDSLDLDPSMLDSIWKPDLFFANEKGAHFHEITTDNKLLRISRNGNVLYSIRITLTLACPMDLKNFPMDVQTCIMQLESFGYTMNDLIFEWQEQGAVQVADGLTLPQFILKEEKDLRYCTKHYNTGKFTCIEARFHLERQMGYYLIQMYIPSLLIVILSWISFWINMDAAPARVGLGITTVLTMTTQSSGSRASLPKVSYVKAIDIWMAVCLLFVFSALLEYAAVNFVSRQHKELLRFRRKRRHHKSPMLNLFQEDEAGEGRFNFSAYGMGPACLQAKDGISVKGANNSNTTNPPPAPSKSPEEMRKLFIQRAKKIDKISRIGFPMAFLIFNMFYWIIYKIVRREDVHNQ

[3] = target: T1, Glycine receptor subunit alpha-3; assay: Agonist activity at human recombinant alpha 3 GlyR expressed in HEK293 cells assessed as potentiation of glycine current by whole cell patch clamp assay
[4] = target: T2, Glycine receptor subunit alpha-1; assay: Agonist activity at human recombinant alpha 1 GlyR expressed in HEK293 cells assessed as potentiation of glycine current by whole cell patch clamp assay; conditions: for EC50: hek293; for pEC50: read-out: EC50
[5] = target: T3, Glycine receptor subunit alpha-2 (Homo sapiens) (UniProt P23416); assay: Antagonist activity at human recombinant alpha 2 GlyR expressed in HEK293 cells assessed as inhibition of glycine current influx by whole cell patch clamp assay
T3 sequence (whole entry): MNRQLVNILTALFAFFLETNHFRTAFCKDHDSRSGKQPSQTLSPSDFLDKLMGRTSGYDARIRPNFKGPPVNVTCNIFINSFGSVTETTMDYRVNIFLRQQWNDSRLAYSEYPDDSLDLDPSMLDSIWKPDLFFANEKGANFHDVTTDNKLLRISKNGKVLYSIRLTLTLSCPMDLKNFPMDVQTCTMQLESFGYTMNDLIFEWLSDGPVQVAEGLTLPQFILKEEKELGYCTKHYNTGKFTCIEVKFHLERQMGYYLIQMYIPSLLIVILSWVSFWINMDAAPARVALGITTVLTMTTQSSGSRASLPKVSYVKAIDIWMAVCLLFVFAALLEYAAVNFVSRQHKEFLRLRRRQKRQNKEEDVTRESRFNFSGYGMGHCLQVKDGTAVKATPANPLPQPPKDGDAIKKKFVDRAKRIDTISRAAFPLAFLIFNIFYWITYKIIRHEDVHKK
Method in brief: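 HEK293 cells transiently expressing α2 GlyR, recorded by conventional whole-cell patch clamp. Current was activated with EC20 glycine (50 µM), and compound was applied at 10 µM together with glycine. Response is expressed as % of control glycine current, averaged from six cells.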

[6] = target: T4, Glycine receptor subunit alpha-1 (Homo sapiens) (UniProt P23415); assay: as §1
T4 sequence (whole entry): T2 sequence (P23415 whole entry)

[7] = target: T4, Glycine receptor subunit alpha-1 (Homo sapiens); assay: Antagonist activity at human recombinant alpha 1 GlyR expressed in HEK293 cells assessed as inhibition of glycine current influx up to 30 uM by whole cell patch clamp assay
[8] = target: T4, Glycine receptor subunit alpha-1 (Homo sapiens); assay: Agonist activity at human recombinant alpha 1 GlyR expressed in HEK293 cells assessed as potentiation of glycine current at 100 uM by whole cell patch clamp assay relative to EC20 glycine maximum response
[9] = target: T4, Glycine receptor subunit alpha-1 (Homo sapiens); assay: Agonist activity at human recombinant alpha 1 GlyR expressed in HEK293 cells assessed as potentiation of glycine current up to 100 uM by whole cell patch clamp assay
[10] = target: T5, Glycine receptor subunit alpha-3 (Homo sapiens) (UniProt O75311); assay: Agonist activity at human recombinant alpha 3 GlyR expressed in HEK293 cells assessed as potentiation of glycine current up to 100 uM by whole cell patch clamp assay
T5 sequence (whole entry): T1 sequence (O75311 whole entry)

[11] = target: T5, Glycine receptor subunit alpha-3 (Homo sapiens); assay: Agonist activity at human recombinant alpha 3 GlyR expressed in HEK293 cells assessed as potentiation of glycine current at 100 uM by whole cell patch clamp assay relative to EC20 glycine maximum response
[12] = target: T3, Glycine receptor subunit alpha-2 (Homo sapiens); assay: Antagonist activity at human recombinant alpha 2 GlyR expressed in HEK293 cells assessed as inhibition of glycine current influx at 10 uM by whole cell patch clamp assay
[13] = target: T4, Glycine receptor subunit alpha-1 (Homo sapiens); assay: Agonist activity at human recombinant alpha 1 GlyR expressed in HEK293 cells assessed as potentiation of glycine current at 1 to 10 uM by whole cell patch clamp assay

Compound | pIC50 [1] | IC50 [2] | EC50 [3] | EC50 [4] | IC50 [1] | other results
CCOC(=O)C(O)(C[C@@H](C)CCC/C(C)=C/CC/C(C)=C/CCC1=CCN(CC(=O)O)C1=O)C(C)(O)C(=O)O (stereo partly specified) [IRCINIALACTAM D] | 4.52 | Not Active | Not Active | Not Active |  | 
C/C(=C\CCC1=CCN(CC(=O)O)C1=O)CC/C=C(\C)CCC[C@@H](C)CC(=O)O | 4.52 | Not Active | Not Active | Not Active |  | 
Cc1c(C(=O)c2cccc3ccccc23)c2cccc3c2n1[C@H](CN1CCOCC1)CO3 |  |  |  |  |  | Activity [5]: Active; Activity [6]: Active; Activity [7]: inactive
CC1=C(O)/C(=C/[C@@H](C)CCC/C(C)=C/CC/C(C)=C/CCc2ccoc2)OC1=O |  | Not Active | Not Active | Not Active | Not Active | 
CCCCCCC(C)(C)c1cc(OC)c([C@H]2C=C(CO)[C@@H]3C[C@H]2C3(C)C)c(OC)c1 |  |  |  |  |  | Activity [5]: Active; Activity [6]: Active; Activity [7]: inactive
CC1=C(O)/C(=C/[C@@H](C)CCC/C(C)=C/CC/C(C)=C/CCC2=CCN(CC(=O)O)C2=O)OC1=O [IRCINIALACTAM A] | 4.52 | Not Active | Not Active |  |  | Activity [8]: 140%; Activity [9]: inactive
CC1=C(O)/C(=C/[C@@H](C)CCC/C(C)=C/CCC(C)(O)CCCC2=CC(=O)N(CC(=O)O)C2)OC1=O (stereo partly specified) [8-HYDROXYIRCINIALACTAM B] |  | Not Active |  |  | Not Active | Activity [10]: inactive; Activity [11]: 183%; pEC50 [4]: 6.30; Activity [8]: 330%
CC1=C(O)/C(=C/[C@@H](C)CCC/C(C)=C\CC/C(C)=C/CCc2ccoc2)OC1=O |  | Not Active | Not Active | Not Active | Not Active | 
C/C(=C\CCC1=CCN(CC(=O)O)C1=O)CC/C=C(\C)CCC[C@H](C)CC(=O)O [IRCINIALACTAM C] | 4.52 | Not Active | Not Active | Not Active |  | 
CC1=C(O)/C(=C/C(C)/C=C/C=C(\C)CCCC(C)CCCc2ccoc2)OC1=O (stereo unspecified) |  | Not Active | Not Active | Not Active | Not Active | 
CC1=C(O)/C(=C/[C@@H](C)CCC/C(C)=C/CCC(C)(O)CCCC2=CCN(CC(=O)O)C2=O)OC1=O (stereo partly specified) [8-HYDROXYIRCINIALACTAM A] |  | Not Active | Not Active |  | Not Active | Activity [8]: 217%; Activity [9]: inactive
CC1=C(O)/C(=C/[C@@H](C)CCC/C(C)=C/CCC(C)(O)CCCc2ccoc2)OC1=O (stereo partly specified) | 5.15 | Not Active | Not Active |  |  | pEC50 [4]: 5.92; Activity [7]: Active; Activity [8]: 215%; inhibition [12]: 87%
CCCCCCC(C)(C)c1cc(O)c2c(c1)OC(C)(C)[C@@H]1CC=C(CO)C[C@@H]21 |  |  |  |  |  | Activity [5]: Active; Activity [6]: Active; Activity [7]: inactive
CC(C)(C)C1(O)CC[S+]([O-])CC1 (stereo unspecified) |  |  |  |  |  | Activity [13]: 135%
CC1=C(O)/C(=C/C(C)/C=C/C=C(\C)CCCc2coc(Cc3ccoc3)c2)OC1=O (stereo unspecified) [COMETIN A] |  | Not Active | Not Active | Not Active | Not Active | 
